Measurements from paper PMC6030701 (EMBO Reports, 2018).
Each block holds one molecule with its values, some of them ahead of it.

Columns and labels:
MSP domain of MOSPD2 = target: T1, MSP domain of MOSPD2 (Homo sapiens, UniProt Q8NHP6); experiment: Liposome aggregation; format: biochemical; conditions: DLS, 25°C
T1 sequence (Q8NHP6 282-490): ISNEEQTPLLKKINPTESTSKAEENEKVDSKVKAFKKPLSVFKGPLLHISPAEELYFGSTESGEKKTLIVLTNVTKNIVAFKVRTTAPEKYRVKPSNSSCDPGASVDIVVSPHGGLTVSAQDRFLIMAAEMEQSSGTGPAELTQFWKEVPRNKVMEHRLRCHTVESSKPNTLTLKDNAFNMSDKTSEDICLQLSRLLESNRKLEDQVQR

[1] = tested on: RD/LD mutant MSP domain of MOSPD2; experiment: Liposome aggregation; format: biochemical; conditions: DLS, 25°C, FFAT peptide 380 nM, RD/LD mutant MSP 760 nM
SEC = target: the molecule itself; experiment: SEC
STARD3 = experiment: MSP domain pull-down, STARD3; format: binding; conditions: 6His MSP on NTA-Ni2+ resin, HeLa/STARD3 protein extract, Western blot
Procedure, shortened: (§1)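 6His-tagged MSP domain (residues 282–490), from E. coli BL21 DE3 (1 mM IPTG, 20°C, 16 h), purified on Ni-NTA and by gel filtration. HeLa stable-line extract in PDB2 incubated 2.5 h, 4°C. Laemmli elution; blotted for STARD3, His, actin.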

STARD3 FA/YA = experiment: MSP domain pull-down, STARD3 FA/YA mutant; format: binding; conditions: 6His MSP on NTA-Ni2+ resin, HeLa/STARD3 FA/YA protein extract, Western blot
Procedure, shortened: as §1

size of liposome aggregates at end of kinetics (MSP domain of MOSPD2; FFAT peptide 380 nM, MSP MOSPD2 WT 760 nM): 479 ± 87 nm
size of free liposomes (MSP domain of MOSPD2; size distribution analysis): 97 ± 15 nm
Molecule: WCSGKGDMSDEDDENEFFDAPEIITMPENLGH [FFAT‐containing peptide]
liposome aggregation [1]: no aggregation was observed

B1: MSP domain and coiled‐coil of VAP‐A [8–212], wild type (domain or fragment, human, UniProt Q9P0L0 8-212, looked up)
chain: MAKHEQILVLDPPTDLKFKGPFTDVVTTNLKLRNPSDRKVCFKVKTTAPRRYCVRPNSGIIDPGSTVTVSVMLQPFDYDPNEKSKHKFMVQTIFAPPNTSDMEAVWKEAKPDELMDSKLRCVFEMPNENDKLNDMEPSKAVPLNASKQDGPMPKPHSVSLNDTETRKLMEECKRLQGEMMKLSEENRHLRDEGLRLRKVAHSDKP
stoichiometry N (SEC): 2

B2: wild‐type MSP domain of MOSPD2: recombinant MSP domain of MOSPD2 [282–490], expressed in E. coli (protein)
chain: ISNEEQTPLLKKINPTESTSKAEENEKVDSKVKAFKKPLSVFKGPLLHISPAEELYFGSTESGEKKTLIVLTNVTKNIVAFKVRTTAPEKYRVKPSNSSCDPGASVDIVVSPHGGLTVSAQDRFLIMAAEMEQSSGTGPAELTQFWKEVPRNKVMEHRLRCHTVESSKPNTLTLKDNAFNMSDKTSEDICLQLSRLLESNRKLEDQVQR
modifications: left off: 6His, C-terminal, kept
interaction with STARD3 (STARD3): interacted specifically with STARD3
interaction with STARD3 FA/YA (STARD3 FA/YA): not with the STARD3 FA/YA mutant
